ChEMBL document CHEMBL1275447 (Antimicrob Agents Chemother, 2008)
Values after ≈ are worked out from the molar mass of the structure shown.

Experiments:
[1] = fT>MIC in neutropenic mouse infected with Pseudomonas aeruginosa isolate 1050 at 500 mg administered as 4 hr infusion; format: functional
Method in brief: (§1)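 Mouse fT>MIC was modelled with first-order one-compartment serum PK and 25.2% binding. Mice were neutropenic (cyclophosphamide) with uranyl nitrate renal impairment. Subcutaneous doses were 5.5, 2.25, 4.5, 4.5, 4.5, 4.5, 0.75, 0.375 mg/kg at 0, 0.5, 1.5, 2.5, 3.5, 4.5, 6, 7.5 h per 8-h interval over 24 h.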

[2] = fT>MIC in human infected with Pseudomonas aeruginosa isolate 886 at 500 mg administered as 1 hr infusion; format: functional
[3] = fT>MIC in human infected with Pseudomonas aeruginosa isolate 935 at 500 mg administered as 1 hr infusion; format: functional
[4] = fT>MIC in neutropenic mouse infected with Pseudomonas aeruginosa isolate 1029 at 500 mg administered as 4 hr infusion; format: functional
[5] = fT>MIC in neutropenic mouse infected with Pseudomonas aeruginosa isolate 1062 at 500 mg administered as 4 hr infusion; format: functional; method in brief: as §1
[6] = fT>MIC in neutropenic mouse infected with Pseudomonas aeruginosa isolate 1082 at 500 mg administered as 1 hr infusion; format: functional
Method in brief: (§2)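 Free-drug time above MIC simulated from one-compartment mouse serum PK (25.2% protein binding). The mice were cyclophosphamide-neutropenic and uranyl nitrate-renally impaired. Regimen was subcutaneous 10, 15, 2.5, 1.25, 0.5, 0.25 mg/kg at 0, 0.5, 2.5, 4, 5.5, 7 h, repeated every 8 h over 24 h.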

[7] = fT>MIC in human infected with Pseudomonas aeruginosa isolate 968 at 500 mg administered as 4 hr infusion; format: functional
[8] = fT>MIC in human infected with Pseudomonas aeruginosa isolate 906 at 500 mg administered as 4 hr infusion; format: functional
Pseudomonas aeruginosa [9] = assay: Antibacterial activity against Pseudomonas aeruginosa isolate 979 by microdilution method; format: functional
[10] = AUC in healthy human at 500 mg administered as 4 hr infusion; format: ADME, organism-based; conditions: plasma, iv
Pseudomonas aeruginosa [11] = assay: Antibacterial activity against Pseudomonas aeruginosa isolate 906 by microdilution method; format: functional
Pseudomonas aeruginosa [12] = assay: Antibacterial activity against Pseudomonas aeruginosa isolate 931 by fractionation study; format: functional
[13] = Half-life in Pseudomonas aeruginosa ATCC 27853 infected neutropenic ICR mouse at 50 mg/kg, sc administered as single dose 2 hrs postinfection; format: ADME, organism-based; set-up: dose 50 mg/kg, route subcutaneous; conditions: in vivo
Method in brief: (§3)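 Neutropenic mice (cyclophosphamide ip 150 and 100 mg/kg, 4 and 1 days before inoculation) with uranyl nitrate 5 mg/kg ip 3 days before, for renal impairment. Thigh infection with ATCC 27853 at 10⁶ CFU/ml, 0.1 ml per thigh. Single sc doses 2 h later. Intracardiac blood from 6–12 mice per time point, eight time points over 4 h. Serum assayed by HPLC (linear 0.5–40 μg/ml). One-compartment first-order fit.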

[14] = fT>MIC in human infected with Pseudomonas aeruginosa isolate 896 at 500 mg administered as 4 hr infusion; format: functional
[15] = Clearance in Pseudomonas aeruginosa ATCC 27853 infected neutropenic ICR mouse at 150 mg/kg, sc administered as single dose 2 hrs postinfection; format: ADME, organism-based; set-up: dose 150 mg/kg, route subcutaneous; conditions: in vivo; method in brief: as §3
[16] = fT>MIC in human infected with Pseudomonas aeruginosa isolate 936 at 500 mg administered as 4 hr infusion; format: functional
[17] = fT>MIC in human infected with Pseudomonas aeruginosa isolate 1005 at 500 mg administered as 4 hr infusion; format: functional
Pseudomonas aeruginosa [18] = assay: Antibacterial activity against Pseudomonas aeruginosa isolate 935 by microdilution method; format: functional
Method in brief: (§4)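 CLSI broth microdilution in cation-adjusted Mueller-Hinton broth (20–25 mg/liter Ca, 10–12.5 mg/liter Mg). Standard inoculum 10⁵ CFU/ml, incubated in ambient air. Clinical hospital isolates.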

[19] = fT>MIC in human infected with Pseudomonas aeruginosa isolate 944 at 500 mg administered as 1 hr infusion; format: functional
[20] = Tmax in Pseudomonas aeruginosa ATCC 27853 infected neutropenic ICR mouse at 50 mg/kg, sc administered as single dose 2 hrs postinfection by HPLC; format: ADME, organism-based; set-up: dose 50 mg/kg, route subcutaneous; conditions: in vivo; method in brief: as §3
[21] = fT>MIC in human infected with Pseudomonas aeruginosa isolate 1058 at 500 mg administered as 1 hr infusion; format: functional
[22] = fT>MIC in neutropenic mouse infected with Pseudomonas aeruginosa isolate 1060 at 500 mg administered as 4 hr infusion; format: functional; method in brief: as §1
[23] = fT>MIC in human infected with Pseudomonas aeruginosa isolate 1055 at 500 mg administered as 1 hr infusion; format: functional
[24] = fT>MIC in human infected with Pseudomonas aeruginosa isolate 927 at 500 mg administered as 1 hr infusion; format: functional
[25] = fT>MIC in neutropenic mouse infected with Pseudomonas aeruginosa isolate 896 at 500 mg administered as 4 hr infusion; format: functional; method in brief: as §1
[26] = fT>MIC in neutropenic mouse infected with Pseudomonas aeruginosa isolate 1060 at 500 mg administered as 1 hr infusion; format: functional; method in brief: as §2
[27] = fT>MIC in neutropenic mouse infected with Pseudomonas aeruginosa isolate 1005 at 500 mg administered as 1 hr infusion; format: functional
Pseudomonas aeruginosa [28] = assay: Antibacterial activity against Pseudomonas aeruginosa isolate 1029 by microdilution method; format: functional
[29] = fT>MIC in human infected with Pseudomonas aeruginosa isolate 1062 at 500 mg administered as 1 hr infusion; format: functional
[30] = fT>MIC in human infected with Pseudomonas aeruginosa isolate 1006 at 500 mg administered as 4 hr infusion; format: functional
[31] = fT>MIC in neutropenic mouse infected with Pseudomonas aeruginosa isolate 993 at 500 mg administered as 4 hr infusion; format: functional; method in brief: as §1
[32] = fT>MIC in neutropenic mouse infected with Pseudomonas aeruginosa isolate 1029 at 500 mg administered as 1 hr infusion; format: functional
[33] = fT>MIC in neutropenic mouse infected with Pseudomonas aeruginosa isolate 1055 at 500 mg administered as 4 hr infusion; format: functional; method in brief: as §1
[34] = fT>MIC in neutropenic mouse infected with Pseudomonas aeruginosa isolate 936 at 500 mg administered as 4 hr infusion; format: functional; method in brief: as §1
Pseudomonas aeruginosa [35] = assay: Antibacterial activity against Pseudomonas aeruginosa isolate 1082 by microdilution method; format: functional; method in brief: as §4
[36] = Half-life in Pseudomonas aeruginosa ATCC 27853 infected neutropenic ICR mouse at 150 mg/kg, sc administered as single dose 2 hrs postinfection; format: ADME, organism-based; set-up: dose 150 mg/kg, route subcutaneous; conditions: in vivo; method in brief: as §3
[37] = fT>MIC in human infected with Pseudomonas aeruginosa isolate 1052 at 500 mg administered as 1 hr infusion; format: functional
[38] = fT>MIC in neutropenic mouse infected with Pseudomonas aeruginosa isolate 1058 at 500 mg administered as 4 hr infusion; format: functional; method in brief: as §1
[39] = fT>MIC in human infected with Pseudomonas aeruginosa isolate 1058 at 500 mg administered as 4 hr infusion; format: functional
Pseudomonas aeruginosa [40] = assay: Antibacterial activity against Pseudomonas aeruginosa isolate 988 by microdilution method; format: functional
Pseudomonas aeruginosa [41] = assay: Antibacterial activity against Pseudomonas aeruginosa isolate 886 by microdilution method; format: functional

C[C@@H](O)[C@H]1C(=O)N2C(C(=O)O)=C(S[C@@H]3CN[C@H](CNS(N)(=O)=O)C3)[C@H](C)[C@H]12 [DORIPENEM]
fT>MIC [1]: 52.5%
fT>MIC [2]: 90%
fT>MIC [3]: 55%
fT>MIC [4]: 100%
fT>MIC [5]: 95%
fT>MIC [6]: 55%
fT>MIC [7]: 0%
fT>MIC [8]: 65%
MIC (Pseudomonas aeruginosa [9]): 2 µg/mL (≈ 4.76 µM)
AUC at 4 h [10]: 32400 ng·h/mL
MIC (Pseudomonas aeruginosa [11]): 2 µg/mL (≈ 4.76 µM)
MIC (Pseudomonas aeruginosa [12]): 3 µg/mL (≈ 7.13 µM)
half-life [13]: 20.4 min
fT>MIC [14]: 0%
CL/F [15]: 14.2 mL/min/kg
fT>MIC [16]: 0%
fT>MIC [17]: 80%
MIC (Pseudomonas aeruginosa [18]): 1 µg/mL (≈ 2.38 µM)
fT>MIC [19]: 27.5%
Tmax [20]: 22.8 min
fT>MIC [21]: 40%
fT>MIC [22]: 52.5%
fT>MIC [23]: 72.5%
fT>MIC [24]: 7.5%
fT>MIC [25]: 0%
fT>MIC [26]: 30%
fT>MIC [27]: 55%
MIC (Pseudomonas aeruginosa [28]): 0.125 µg/mL (≈ 0.297 µM)
fT>MIC [29]: 72.5%
fT>MIC [30]: 0%
fT>MIC [31]: 100%
fT>MIC [32]: 100%
fT>MIC [33]: 95%
fT>MIC [34]: 0%
MIC (Pseudomonas aeruginosa [35]): 1 µg/mL (≈ 2.38 µM)
half-life [36]: 26.4 min
fT>MIC [37]: 55%
fT>MIC [38]: 70%
fT>MIC [39]: 65%
MIC (Pseudomonas aeruginosa [40]): 8 µg/mL (≈ 19 µM)
MIC (Pseudomonas aeruginosa [41]): 0.25 µg/mL (≈ 0.595 µM)
